Compounds with a hit are over-represented: about 4.2% of the library has one in this group of screens.
WT yeast gro inh: growth inhibition of WT strain, primary screen, mitochondrial fusion inhibitor project, WT and mutant strains, chemical genetic. 190,000 compounds, 2.1% hits. inhibition, % at 10 µM. mitochondrial fusion phenotypic screen; in the data active = inhibition above about 58%; tested in S. cerevisiae
SKKanGAS inh: S. pyogenes SKKanGAS growth inhibitors in kanamycin, primary screen, streptokinase expression inhibitor project, SKKanGAS strain, BacTiter-Glo luminescence | 6 h | inhibition, % at 7.5 µM | 300,000 compounds, 1.3% hits | AID 1662, 2009;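 active = mean replicate score, as percent of positive control median, at least 50; inconclusive = mean below 50 but one replicate at or above 50; inactive = mean and every replicate below 50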;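 also: strain carries kanamycin resistance gene driven by streptokinase promoter and grows in 40 µg/ml kanamycin; loss of luminescence reflects streptokinase promoter inhibition or plain growth inhibition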
Insulin prom up: insulin promoter activators in MIN6 cells, imaging, high-content screening, mouse beta cells | MIN6 insulin promoter-GFP reporter; active compounds read high | z-score at 5 µM | 190,000 compounds, 0.3% hits;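 active = z-score above 3 at 5 µM with at least 500 cells counted in the well; inconclusive = wells under 500 cells, flagged as cytotoxic or low count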
Rad51 HR inh: human RAD51 strand exchange inhibitors, primary screen, biochemical, fluorescence | DNA repair protein RAD51 homolog 1 (Homo sapiens), Q06609 | hRad51 DNA strand exchange, fluorescence dequenching | inhibition, % at 10 µM | 200,000 compounds, 0.085% hits;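 active = inhibition above 40% at the single screening dose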
Target sequence (Q06609 whole entry, looked up): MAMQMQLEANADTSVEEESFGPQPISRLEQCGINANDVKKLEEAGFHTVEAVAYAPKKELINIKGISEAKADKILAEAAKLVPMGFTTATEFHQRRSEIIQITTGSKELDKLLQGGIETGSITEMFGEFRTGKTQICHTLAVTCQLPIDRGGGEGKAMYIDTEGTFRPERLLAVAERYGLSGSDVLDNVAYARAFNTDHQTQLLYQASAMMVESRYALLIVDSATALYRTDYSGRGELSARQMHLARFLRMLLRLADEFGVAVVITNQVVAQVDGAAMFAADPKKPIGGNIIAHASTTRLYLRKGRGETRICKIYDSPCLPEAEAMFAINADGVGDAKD
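material = hRad51 filaments on single-stranded DNA | timing = filaments 15 min 37 °C, then compound 30 min | signal = FRET fluorescence dequenching, excitation 485 nm, emission 520 nm | benchmarks = control wells and blank wells on each plate | evaluation = percent inhibition relative to plate controls and blanks | compound = 10 µM final, single point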
Cl transport mod: KCC2 cotransporter modulators, thallium flux, primary screen, cell-based, HEK293 KCC2, FluoZin-2 fluorescence, MLSMR. KCC2 cells, thallium flux FluoZin-2 fluorescence. B-score of Tl+ flux slope (higher = more flux/activation; lower = inhibition) at 10 µM. 190,000 compounds, 2.2% hits;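 active = thallium flux slope and its plate-corrected score both differing from the plate sample mean at a set confidence after two filtering rounds, in either direction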;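 also: slope of fluorescence scaled to starting intensity during 10 to 20 s after thallium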
Autophagy HCS: autophagy modulators in MEF cells, primary screen, imaging, high-content, MEF GFP-LC3 | calls only at 10 µM (by protocol) | MEF GFP-LC3 puncta imaging; test concentration mostly 10 µM | 190,000 compounds, 0.98% hits;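 active = percentage of spot-positive cells more than 3 SD above its plate mean, without a fluorescence outlier flag or 80% toxicity; inconclusive = no clear call, values can overlap the other calls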
Large screens that a line does not name were inactive.

CCC(C)c1ccccc1N1CC(C(=O)Nc2ccc(C)c(S(=O)(=O)N3CCOCC3)c2)CC1=O (stereo not drawn)	none (no result: WT yeast gro inh, Insulin prom up, Rad51 HR inh, Cl transport mod, Autophagy HCS)
CCCn1c2c(c(O)c(C(=O)Nc3nccs3)c1=O)CCCC2	WT yeast gro inh 75.8
Cc1ccc2[nH]c(O)c(N=Nc3nc4ccccc4s3)c2c1	SKKanGAS inh 108.1, Cl transport mod 39.6 (no result: WT yeast gro inh, Rad51 HR inh, Autophagy HCS)
COc1cccc(-c2nnc(NC(=O)c3ccc(S(=O)(=O)N4CCOCC4)cc3)o2)c1	SKKanGAS inh 87.6
S=c1[nH]c(-c2ccc(Cl)cc2)cs1	WT yeast gro inh 65.4, Cl transport mod 55.4
Cc1cc(C)nc(NCc2ccc(Cl)cc2)n1	none (no result: WT yeast gro inh, Insulin prom up, Rad51 HR inh, Cl transport mod, Autophagy HCS)
COc1ccc(C)cc1NC(=O)C(Sc1nnnn1C)c1ccccc1 (stereo not drawn)	none
COc1ccccc1C(CNC(=O)c1ccc(-c2ccccc2Cl)o1)N1CCCC1 (stereo not drawn)	none (no result: WT yeast gro inh, Insulin prom up, Rad51 HR inh, Cl transport mod, Autophagy HCS)
Cc1cccc(C)c1NC(=O)CN(C)CC(=O)Nc1ccccc1Br	WT yeast gro inh 66
Nc1nc(-c2ccccn2)nc(N)c1Cc1ccccc1F	SKKanGAS inh 79
CCOC(=O)C1CCCN(CCC(=O)Nc2ccc(Br)c(C)c2)C1 (stereo not drawn)	none (no result: WT yeast gro inh, Insulin prom up, Rad51 HR inh, Cl transport mod, Autophagy HCS)
COC(=O)c1c(NC(=O)COC(=O)[C@@H](NS(=O)(=O)c2cccc(Cl)c2)C(C)C)sc2c1CCC2	Autophagy HCS active (no result: Rad51 HR inh)
CCN(CC)CCN1C(=O)c2oc3ccccc3c(=O)c2C1c1ccccc1 (stereo not drawn)	Insulin prom up 3.7 (no result: Cl transport mod)
COc1ccc(S(=O)(=O)/N=C2\C=C(Nc3ccc(O)cc3)C(=O)c3ccccc32)cc1	SKKanGAS inh 103 (no result: WT yeast gro inh, Insulin prom up, Rad51 HR inh, Cl transport mod, Autophagy HCS)
COc1ccc2ncc(S(=O)(=O)c3ccccc3)c(N3CCN(c4ccccc4)CC3)c2c1	SKKanGAS inh 66.8
O=C1c2cnc3nc(SCc4ccccc4)nn3c2CC2c3ccccc3CCN12 (stereo not drawn)	WT yeast gro inh 80
Cc1cc(Nc2cccc(Cl)c2)nc(NCc2ccccc2)n1	WT yeast gro inh 97.2
COc1ccc(Nc2nc3c(C)cccc3cc2C#N)c(OC)c1	Autophagy HCS active (no result: Rad51 HR inh)
COc1cccc(/C=N/Nc2nc(Nc3ccccc3)nc(-n3nc(C)cc3C)n2)c1O	SKKanGAS inh 98, Insulin prom up inconclusive
O=C(Nc1ccc(N2CCCCC2)cc1)c1ccc2ccccc2n1	none
Cc1ccc(C(=O)NC(=S)Nc2cccc(NC(=O)c3ccccc3)c2)cc1[N+](=O)[O-]	none
CCOc1ccc(NC(=O)Nc2cccn(Cc3ccccc3)c2=O)cc1	Rad51 HR inh 40.7
CCN(CC)CCN1C(=O)c2oc3ccccc3c(=O)c2C1c1cccc(Br)c1 (stereo not drawn)	Cl transport mod 24 (no result: Insulin prom up)
COc1ccccc1Oc1nc2c(c(=O)n(Cc3ccccc3F)c(=O)n2C)n1C	none
COc1ccccc1-n1c(SCC(=O)Nc2cccc3ccccc23)nc(O)cc1=O	none
CC1CCN(c2oc(Cc3cccc4ccccc34)nc2C#N)CC1	none (no result: Cl transport mod)
CSc1nc2ccccc2c(=O)n1C1CCOC(C)(C)C1 (stereo not drawn)	none (no result: Rad51 HR inh)
N#CCCn1cc(/C=N/N=C2\NC(=O)C(CC(=O)O)S2)c(-c2ccc(F)cc2)n1 (stereo not drawn)	none (no result: WT yeast gro inh, Autophagy HCS)
CN1/C(=C\C=Nc2ccc3ccccc3c2)C(C)(C)c2ccccc21	WT yeast gro inh 76.7, Autophagy HCS active (no result: SKKanGAS inh, Cl transport mod)
CC(NC(=O)Nc1nnc(C(F)(F)F)s1)(C(F)(F)F)C(F)(F)F	WT yeast gro inh 70, SKKanGAS inh 84 (no result: Cl transport mod)
Cc1csc(NC(=O)c2c(O)c3c(n(CC(C)C)c2=O)CCCC3)n1	WT yeast gro inh 63.2, SKKanGAS inh 61.1
CCC/C(=N/NC(=O)c1cccc(Cl)c1)c1ccccc1	Cl transport mod 12
COc1ccc(C2CC(c3ccccc3)=NN2C(=O)COC(=O)C2(C)CC2(Cl)Cl)cc1 (stereo not drawn)	WT yeast gro inh 72.2
O=C(N/N=C/c1c(Nc2cccc(C(F)(F)F)c2)nc2ccccn2c1=O)c1ccccc1[N+](=O)[O-]	none
CNC(=S)N/N=C/c1cccc(OCc2ccccc2F)c1	WT yeast gro inh 67
COc1ccc(NC(=O)CSc2nc(O)cc(=O)n2-c2ccccc2OC)cc1	SKKanGAS inh 87 (no result: Rad51 HR inh)
CC1CCCN(C(=O)CCNS(=O)(=O)c2ccc3c(c2)c(=O)n(C)c(=O)n3C)C1 (stereo not drawn)	none (no result: WT yeast gro inh, Insulin prom up, Rad51 HR inh, Cl transport mod, Autophagy HCS)
COc1ccc(OCC(=O)NNC(=O)c2cccc(O)c2)cc1	none (no result: Rad51 HR inh)

Bioassay records as filed in PubChem BioAssay.
